# Measurements from ChEMBL document CHEMBL1781963, “Discovery of novel hepatoselective HMG-CoA reductase inhibitors for treating hypercholesterolemia: a bench-to-bedside case study on tissue selective drug distribution” (Bioorg Med Chem Lett, 2011).
# Legend:
# [1] = Drug excretion in human urine after 24 hrs; type: ADME, tissue-based; conditions: read-out: Activity
# Method in brief: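 Single ascending oral dose in healthy volunteers; the percentage of drug excreted in urine was measured at 24 h post dose.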
# [2] = Cmax in human plasma at 40 mg administered as single dose; type: ADME, organism-based; parameters: dose 40 mg
# Method in brief: (§1)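 Phase 1 single ascending oral dose in healthy volunteers, about 5–6 subjects per dose. Total plasma drug Cmax and AUC(0-∞) were measured. Free-drug exposures were derived using plasma protein binding.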
# [3] = Cmax in human plasma at 10 mg administered as single dose; type: ADME, organism-based; parameters: dose 10 mg; method in brief: as §1
# [4] = AUC (0 to infinity) in human plasma at 40 mg administered as single dose; type: ADME, cell-free; parameters: dose 40 mg, time infinity; method in brief: as §1
# [5] = AUC (0 to infinity) in human plasma at 120 mg administered as single dose; type: ADME, cell-free; parameters: dose 120 mg, time infinity; method in brief: as §1
# [6] = test system: Plasma; assay: fCmax in human plasma at 40 mg administered as single dose; type: ADME, cell-free
# Method in brief: (§2)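 Phase 1 single ascending oral dose in healthy volunteers, with N per dose group. Total plasma Cmax and AUC(0-∞) were measured. Free-drug exposures were derived from these using plasma protein binding (human plasma fu measured at 0.5 μg/mL).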
# [7] = test system: Plasma; assay: fCmax in human plasma at 320 mg administered as single dose; type: ADME, cell-free; method in brief: as §2
# [8] = test system: Plasma; assay: fAUC (0 to infinity) in human plasma at 40 mg administered as single dose; type: ADME, cell-free; method in brief: as §2
# [9] = test system: Homo sapiens; assay: Inhibition of HMG-CoA reductase in human assessed as decrease in AUC (0 to 24 hrs) of mevalonate level in plasma at 40 mg administered as single dose relative to control; type: functional
# [10] = test system: Homo sapiens; assay: Inhibition of HMG-CoA reductase in human assessed as decrease in AUC (0 to 72 hrs) of mevalonate level in plasma at 40 mg administered as single dose relative to control; type: functional
# [11] = test system: Homo sapiens; assay: Inhibition of HMG-CoA reductase in human assessed as decrease in AUC (0 to 72 hrs) of mevalonate level in plasma at 320 mg administered as single dose relative to control; type: functional
# [12] = target: T1, 3-hydroxy-3-methylglutaryl-coenzyme A reductase (Rattus norvegicus, UniProt P51639); assay: Inhibition of HMG-CoA reductase in Sprague-Dawley rat liver microsomes using [14C]HMG-CoA as substrate preincubated for 0.5 hrs before substrate addition measured after 0.75 hrs by beta scintillation counting; parameters: species or system Microsome
# T1 sequence (P51639 whole entry): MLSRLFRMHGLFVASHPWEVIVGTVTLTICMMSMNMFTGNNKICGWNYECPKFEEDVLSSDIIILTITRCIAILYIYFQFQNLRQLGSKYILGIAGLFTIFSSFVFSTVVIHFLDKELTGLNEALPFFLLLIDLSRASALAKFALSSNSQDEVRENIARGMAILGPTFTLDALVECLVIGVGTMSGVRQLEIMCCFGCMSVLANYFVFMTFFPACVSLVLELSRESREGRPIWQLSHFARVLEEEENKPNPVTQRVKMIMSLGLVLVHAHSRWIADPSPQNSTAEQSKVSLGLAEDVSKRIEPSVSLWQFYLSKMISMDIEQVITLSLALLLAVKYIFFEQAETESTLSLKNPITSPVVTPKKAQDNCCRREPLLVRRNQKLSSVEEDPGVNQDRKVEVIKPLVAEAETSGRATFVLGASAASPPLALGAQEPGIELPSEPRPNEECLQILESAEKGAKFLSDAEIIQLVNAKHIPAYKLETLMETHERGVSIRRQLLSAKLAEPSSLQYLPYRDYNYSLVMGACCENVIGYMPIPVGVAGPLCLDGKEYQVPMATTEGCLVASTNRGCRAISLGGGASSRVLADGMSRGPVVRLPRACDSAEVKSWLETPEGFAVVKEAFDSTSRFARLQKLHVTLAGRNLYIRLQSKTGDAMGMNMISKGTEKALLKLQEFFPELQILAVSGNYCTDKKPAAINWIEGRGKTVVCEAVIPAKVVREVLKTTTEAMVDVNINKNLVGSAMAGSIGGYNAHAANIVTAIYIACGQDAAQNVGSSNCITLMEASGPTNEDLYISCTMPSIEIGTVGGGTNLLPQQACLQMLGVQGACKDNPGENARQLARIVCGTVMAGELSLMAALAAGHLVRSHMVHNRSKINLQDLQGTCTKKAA
# Method in brief: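 Enzyme inhibition was measured in an HMG-CoA reductase preparation from rat microsomes. IC50 is reported as mean ± SEM of n ≥ 2 independent determinations.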
# [13] = Fraction unbound in dog plasma at 0.5 ug/ml; type: ADME, cell-free, Canis lupus familiaris
# Method in brief: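 Unbound fraction in rat, dog or human plasma, measured at a drug concentration of 0.5 μg/mL.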
# [14] = test system: Rattus norvegicus; assay: fAUC (0 to 24 hrs) in rat at 1 mg/kg, iv; type: ADME, organism-based; parameters: dose 1 mg/kg, route intravenous; conditions: in vivo
# Method in brief: (§3)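 Rat and dog given 1 mg/kg iv, or po at 10 mg/kg (rat) or 5 mg/kg (dog). Plasma sampled to 24 h. AUC(0-24) as free drug using plasma protein binding values. Geometric mean of n = 2 animals/group; dog po n = 3 or n = 1.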
# [15] = test system: Rattus norvegicus; assay: fAUC (0 to 24 hrs) in rat at 10 mg/kg, po; type: ADME, organism-based; parameters: dose 10 mg/kg, route oral; conditions: in vivo; method in brief: as §3
# [16] = test system: Canis familiaris; assay: fAUC (0 to 24 hrs) in dog at 1 mg/kg, iv; type: ADME, organism-based, Canis lupus familiaris; parameters: dose 1 mg/kg, route intravenous; conditions: in vivo; method in brief: as §3
# [17] = test system: Canis familiaris; assay: fAUC (0 to 24 hrs) in dog at 5 mg/kg, po; type: ADME, organism-based, Canis lupus familiaris; parameters: dose 5 mg/kg, route oral; conditions: in vivo; method in brief: as §3
# [18] = test system: Rattus norvegicus; assay: fCmax in rat at 10 mg/kg, po; type: ADME, organism-based; parameters: dose 10 mg/kg, route oral; conditions: in vivo
# Method in brief: (§4)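 Single po dose: rat 10 mg/kg (n = 2), dog 5 mg/kg (n = 1 or 3 animals). Values are geometric means. Cmax is given as free drug concentration using plasma protein binding values, which were determined at 0.5 μg/mL.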
# [19] = test system: Canis familiaris; assay: fCmax in dog at 5 mg/kg, po; type: ADME, organism-based, Canis lupus familiaris; parameters: dose 5 mg/kg, route oral; conditions: in vivo; method in brief: as §4
# [20] = Systemic plasma clearance in rat at 1 mg/kg, iv; type: ADME, organism-based; parameters: dose 1 mg/kg, route intravenous; method in brief: as §3
# [21] = Systemic plasma clearance in dog at 1 mg/kg, iv; type: ADME, organism-based, Canis lupus familiaris; parameters: dose 1 mg/kg, route intravenous; method in brief: as §3
# [22] = Half life in rat at 1 mg/kg, iv; type: ADME, organism-based; parameters: dose 1 mg/kg, route intravenous; conditions: in vivo
# Method in brief: (§5)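 Intravenous 1 mg/kg dose in rat or dog. Terminal half-life was derived from plasma concentrations and is reported as the geometric mean of n = 2 animals per group.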
# [23] = Half life in dog at 1 mg/kg, iv; type: ADME, organism-based, Canis lupus familiaris; parameters: dose 1 mg/kg, route intravenous; conditions: in vivo; method in brief: as §5
# [24] = Volume of distribution at steady state in rat at 1 mg/kg, iv; type: ADME, organism-based; parameters: dose 1 mg/kg, route intravenous; conditions: in vivo, read-out: Vdss; method in brief: as §3
# [25] = Volume of distribution at steady state in dog at 1 mg/kg, iv; type: ADME, organism-based, Canis lupus familiaris; parameters: dose 1 mg/kg, route intravenous; conditions: in vivo, read-out: Vdss; method in brief: as §3
# [26] = Oral bioavailability in rat at 10 mg/kg; type: ADME, organism-based; conditions: in vivo; method in brief: as §3
# [27] = Oral bioavailability in dog at 5 mg/kg; type: ADME, organism-based, Canis lupus familiaris; conditions: in vivo; method in brief: as §3
# [28] = Terminal half life in human plasma at 40 mg administered as single dose; type: ADME, cell-free; conditions: read-out: beta t1/2 (converted)
# [29] = Terminal half life in human plasma at 240 mg administered as single dose; type: ADME, cell-free; conditions: read-out: beta t1/2 (converted)
# [30] = test system: Plasma; assay: fAUC (0 to infinity) in human plasma at 80 mg administered as single dose; type: ADME, cell-free; method in brief: as §2
# [31] = test system: Homo sapiens; assay: Inhibition of HMG-CoA reductase in human assessed as decrease in AUC (0 to 24 hrs) of mevalonate level in plasma at 20 mg administered as single dose relative to control; type: functional
# [32] = Terminal half life in human plasma at 1 mg administered as single dose; type: ADME, cell-free; conditions: read-out: beta t1/2 (converted)
Compound,dose excreted at 24 h [1] [%],Cmax [2] [ng/mL],AUC(0-inf) [4] [ng·h/mL],fCmax [6] [ng/mL],fAUC [8] [ng·h/mL],inhibition (INH) [9] [%],inhibition (INH) [10] [%],IC50 [12] [nM],fraction unbound at 0.5 ug/ml [13],fAUC [14] [ng·h/mL],fAUC [15] [ng·h/mL],fAUC [16] [ng·h/mL],fAUC [17] [ng·h/mL],fCmax [18] [ng/mL],fCmax [19] [ng/mL],clearance [20] [mL/min/kg],clearance [21] [mL/min/kg],half-life [22] [h],half-life [23] [h],Vd [24] [L/kg],further results
O=C([O-])C[C@H](O)C[C@H](O)CCn1c(-c2ccc(F)cc2)nc(C(=O)NCc2cccc(F)c2)c1C1CC1.[Na+],< 1,2.25,6.27,0.653,1.81,-39,-19,1.2,0.43,83,2.7,293,51,2,5.4,39,25,0.43,0.27,0.17,Cmax [3]: 0.355 ng/mL; AUC(0-inf) [5]: 12.5 ng·h/mL; fCmax [7]: 12.8 ng/mL; inhibition (INH) [11]: -28%; Vd [25]: 0.1 L/kg; bioavailability [26]: 0.3%; bioavailability [27]: 2.2%; half-life [28]: 3.22 h; half-life [29]: 4.06 h
Cc1ccc(CNC(=O)c2nn(-c3ccc(F)cc3)c(CC[C@@H](O)C[C@@H](O)CC(=O)O)c2C(C)C)cc1,12,1770,5110,90.3,261,-41,-3,1,0.032,10,6.4,28,64,1.3,51.5,27,19,0.34,0.78,0.14,fAUC [30]: 602 ng·h/mL; inhibition (INH) [31]: -34%; Vd [25]: 0.1 L/kg; bioavailability [26]: 6%; bioavailability [27]: 44%; half-life [32]: 2.55 h; half-life [28]: 8.57 h
